Experimental data reported in PubChem BioAssay AID686919 (Broad Institute, 2013).
Active and inactive are the calls of the source.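 The calls were made as follows: active = remaining cruzain activity at or below half of the DMSO control at 10 µM, implied only; inactive = remaining activity above half of control.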

Test system: cruzain (cruzipain) [Trypanosoma cruzi]
Assay: T. cruzi cruzain enzyme activity inhibition – biochemical, dry powder, percent inhibition, mechanism study for T. cruzi phenotypic hit project, dose response (AID 686919)
Settings: recombinant cruzain, Z-Phe-Arg-AMC fluorescence rate; at 10 µM (top of the series)
How it was run: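 Medium – pH 5.5 acetate buffer with DTT and Triton X-100 · Test system – recombinant cruzain · Read-out basis – AMC release rate normalized to DMSO control wells · Also added – Z-Phe-Arg-AMC, 10 µM · Signal – AMC fluorescence rate, 355/460 nm · Benchmarks – DMSO vehicle control · Times – 5 min preincubation at room temperature, 3 min kinetic read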

Remaining cruzain activity (% of DMSO control), inactive:
CN(C)C(=O)c1cccc(-c2ccc([C@H]3[C@H](CO)N4CCCCN(C(=O)C5CCCCC5)C[C@@H]34)cc2)c1 72.3%
O=C(C1CCC1)N1CCCCN2[C@@H](CO)[C@H](c3ccc(Br)cc3)[C@@H]2C1 133%
CN(C)C(=O)c1cccc(-c2ccc([C@H]3[C@H](CO)N4CCCCN(C(=O)C5CCC5)C[C@@H]34)cc2)c1 106%
CN(C)C(=O)c1cccc(-c2ccc([C@H]3[C@H](CO)N4CCCCN(C(=O)C5CC5)C[C@@H]34)cc2)c1 104%
CN(C)C(=O)c1cccc(-c2ccc([C@H]3[C@H](CO)N4CCCCN(C(=O)CC5CC5)C[C@@H]34)cc2)c1 83.3%
